Reference: PubChem BioAssay AID493088 (Southern Research Specialized Biocontainment Screening …, 2011)
The source made the active and inactive calls.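 Rule for the calls: active = compounds blocking at least half of the virus-caused cell damage in the dose series; inactive = the rest.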

system: HEp-2 RSV Long CPE inhibition, luminescence; assay: RSV cytopathic effect inhibition, dose response, cell-based, HEp-2, RSV Long, synthesized compounds, set 5 (AID 493088)
Summary of the method: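 Assay system – RSV Long-infected HEp-2 cells · Probe or stimulus – RSV Long, MOI 0.45 · Compound – 8 doses, 1:2 steps, 0.39–50 µM, 0.5% DMSO · Times – 6-day incubation of infected, compound-treated cells at 37 °C · Detection – luminescent CPE signal · Evaluation – % CPE inhibition versus cell-only and virus-only wells, plus IC50 · Control set – cell-only and virus-only wells · Replication – triplicates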

Structure (SMILES)	IC50
Cc1ncccc1NC(=O)[C@@H]1CCCN1S(=O)(=O)c1cccc2cccnc12	> 50 µM (inactive)
CCc1ccccc1NC(=O)[C@@H]1CCCN1S(=O)(=O)c1cccc2cccnc12	16.2 µM
CCOC(=O)c1ccc2[nH]c3c(c2c1)CN(C)CC3	28.4 µM
COCCCNC(=O)c1ccc(Cn2c(=O)c3ccccc3n(Cc3ccc(C)cc3)c2=O)cc1	1.71 µM
CC(=O)c1ccccc1NC(=O)[C@@H]1CCCN1S(=O)(=O)c1cccc2cccnc12	> 50 µM (inactive)
